Laboratory results from ChEMBL document CHEMBL1153798, “Substituted tetrahydroquinolines as potent allosteric inhibitors of reverse transcriptase and its key mutants” (Bioorg Med Chem Lett, 2009).

How the values were obtained:
[1] = Inhibition of HIV1 reverse transcriptase K103 mutant
[2] = system: Human immunodeficiency virus 1; assay: Antiviral activity against HIV1 3B infected human MT4 cells assessed as drug level required for 95% inhibition in the presence of 10% fetal bovine serum; type: functional
Outline: (§1)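 Spread assay: MT-4 human T-lymphoid cells in RPMI 1640 with either 10% FBS or 50% NHS; CIC95 taken as the concentration blocking >95% of virus spread. Wild-type virus H9IIIB or R8 as stated per line. Geometric mean of at least two determinations, individual values within 25% of the mean.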

[3] = system: Human immunodeficiency virus 1; assay: Antiviral activity against HIV1 3B infected human MT4 cells assessed as drug level required for 95% inhibition in the presence of 50% normal human serum; type: functional
Outline: as §1

Canis familiaris = assay: Hepatic clearance in Beagle dog at 1 mg/kg, po and 0.5 mg/kg, iv; type: ADME, organism-based, Canis lupus familiaris, Liver; details: in vivo
Outline: (§2)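 Beagle dogs (n = 2) dosed singly, po 1 mg/kg and iv 0.5 mg/kg; iv cassette co-administered with other analogues at 0.125 mg/kg. Interanimal variability below 20%.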

[4] = Half life in Sprague-Dawley rat at 10 mg/kg, po and 2 mg/kg, iv; type: ADME, organism-based; details: in vivo
[5] = Half life in Beagle dog at 1 mg/kg, po and 0.5 mg/kg, iv; type: ADME, organism-based, Canis lupus familiaris; details: in vivo
Outline: as §2

Rattus norvegicus [6] = assay: Hepatic clearance in rat at 10 mg/kg, po and 2 mg/kg, iv; details: in vivo
[7] = system: Human immunodeficiency virus 1; assay: Ratio of IC50 for HIV1 carrying reverse transcriptase Y181C/G190A mutant to IC50 for wild type HIV1 in the presence of 40% normal human serum; type: functional
[8] = Activity of CYP3A4 in rat liver microsomes assessed as oxidation of tetrahydroquinoline ring; type: ADME, Microsome
[9] = system: Human immunodeficiency virus 1; assay: Ratio of IC50 for HIV1 carrying reverse transcriptase K103N mutant to IC50 for wild type HIV1 in the presence of 40% normal human serum; type: functional
[10] = system: Human immunodeficiency virus 1; assay: Ratio of IC50 for HIV1 carrying reverse transcriptase Y188L mutant to IC50 for wild type HIV1 in the presence of 40% normal human serum; type: functional
[11] = system: Human immunodeficiency virus 1; assay: Ratio of IC50 for HIV1 carrying reverse transcriptase […]/ Y181C/G190A mutant to IC50 for wild type HIV1 in the presence of 40% normal human serum; type: functional
[12] = system: Human immunodeficiency virus 1; assay: Ratio of IC50 for HIV1 carrying reverse transcriptase G190S mutant to IC50 for wild type HIV1 in the presence of 40% normal human serum; type: functional
[13] = system: Human immunodeficiency virus 1; assay: Antiviral activity against HIV1 carrying reverse transcriptase G190S mutant infected human MT4 cells by phenoscreen assay in the presence of 40 percent normal human serum; details: Human immunodeficiency virus 1, MT4
[14] = Volume of distribution in Beagle dog at 1 mg/kg, po and 0.5 mg/kg, iv; type: ADME, organism-based, Canis lupus familiaris; details: in vivo, read-out: Vdss
Outline: as §2

[15] = system: Human immunodeficiency virus 1; assay: Antiviral activity against HIV1 carrying reverse transcriptase K103N/P225H mutant infected human MT4 cells by phenoscreen assay in the presence of 40 percent normal human serum; type: functional, organism-based; details: Human immunodeficiency virus 1, MT4
Outline: (§3)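 Phenotypic recombinant-virus assay (Phenoscreen, Monogram Bioscience), run with 40% normal human serum present. IC50 is the compound concentration in cell culture that inhibits viral replication by 50%.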

[16] = system: Human immunodeficiency virus 1; assay: Antiviral activity against HIV1 carrying reverse transcriptase […] mutant infected human MT4 cells by phenoscreen assay in the presence of 40 percent normal human serum; type: functional, organism-based; details: Human immunodeficiency virus 1, MT4
Outline: as §3

[17] = Activity of CYP3A4 in rat hepatocytes assessed as oxidation of tetrahydroquinoline ring; type: ADME, cell-based, Hepatocyte
[18] = system: Human immunodeficiency virus 1; assay: Antiviral activity against HIV1 carrying reverse transcriptase K103N/V179E mutant infected human MT4 cells by phenoscreen assay in the presence of 40 percent normal human serum; type: functional, organism-based; details: Human immunodeficiency virus 1, MT4
Outline: as §3

[19] = system: Human immunodeficiency virus 1; assay: Antiviral activity against HIV1 carrying reverse transcriptase K101E/G190A mutant infected human MT4 cells by phenoscreen assay in the presence of 40 percent normal human serum; details: Human immunodeficiency virus 1, MT4
[20] = system: Human immunodeficiency virus 1; assay: Antiviral activity against HIV1 carrying reverse transcriptase G190A mutant infected human MT4 cells by phenoscreen assay in the presence of 40 percent normal human serum; details: Human immunodeficiency virus 1, MT4
[21] = system: Human immunodeficiency virus 1; assay: Antiviral activity against HIV1 carrying reverse transcriptase K103N mutant infected human MT4 cells by phenoscreen assay in the presence of 40 percent normal human serum; type: functional, organism-based; details: Human immunodeficiency virus 1, MT4
Outline: as §3

[22] = system: Human immunodeficiency virus 1; assay: Antiviral activity against HIV1 carrying reverse transcriptase Y188L mutant infected human MT4 cells by phenoscreen assay in the presence of 40 percent normal human serum; type: functional, organism-based; details: Human immunodeficiency virus 1, MT4
Outline: as §3

[23] = system: Human immunodeficiency virus 1; assay: Ratio of IC50 for HIV1 carrying reverse transcriptase K103N/Y181C mutant to IC50 for wild type HIV1 in the presence of 40% normal human serum; type: functional
[24] = system: Human immunodeficiency virus 1; assay: Antiviral activity against HIV1 carrying reverse transcriptase Y181C mutant infected human MT4 cells by phenoscreen assay in the presence of 40 percent normal human serum; type: functional, organism-based; details: Human immunodeficiency virus 1, MT4
Outline: as §3

[25] = system: Human immunodeficiency virus 1; assay: Ratio of IC50 for HIV1 carrying reverse transcriptase K103N/G190A mutant to IC50 for wild type HIV1 in the presence of 40% normal human serum; type: functional
Rattus norvegicus [26] = assay: Hepatic clearance in Sprague-Dawley rat at 10 mg/kg, po and 2 mg/kg, iv; type: ADME, organism-based, Liver; details: in vivo
[27] = Oral bioavailability in Beagle dog at 1 mg/kg; type: ADME, organism-based, Canis lupus familiaris; details: in vivo
Outline: as §2

[28] = system: Human immunodeficiency virus 1; assay: Antiviral activity against HIV1 R8 infected human MT4 cells assessed as drug level required for 95% inhibition in the presence of 10% fetal bovine serum; type: functional
Outline: as §1

[29] = Activity of CYP3A4 in rat bile assessed as oxidation of tetrahydroquinoline ring; type: ADME
[30] = system: Human immunodeficiency virus 1; assay: Antiviral activity against HIV1 infected human MT4 cells by phenoscreen assay in the presence of 40 percent normal human serum; type: functional, organism-based; details: Human immunodeficiency virus 1, MT4
[31] = system: Human immunodeficiency virus 1; assay: Antiviral activity against HIV1 carrying reverse transcriptase K103N/G190A mutant infected human MT4 cells by phenoscreen assay in the presence of 40 percent normal human serum; type: functional, organism-based; details: Human immunodeficiency virus 1, MT4
Outline: as §3

[32] = system: Human immunodeficiency virus 1; assay: Ratio of IC50 for HIV1 carrying reverse transcriptase K103N/V179E mutant to IC50 for wild type HIV1 in the presence of 40% normal human serum; type: functional
[33] = system: Human immunodeficiency virus 1; assay: Antiviral activity against HIV1 carrying reverse transcriptase K101E/ Y181C/G190A mutant infected human MT4 cells by phenoscreen assay in the presence of 40 percent normal human serum; details: Human immunodeficiency virus 1, MT4
[34] = system: Human immunodeficiency virus 1; assay: Antiviral activity against HIV1 R8 infected human MT4 cells assessed as drug level required for 95% inhibition in the presence of 50% normal human serum; type: functional
Outline: as §1

[35] = system: Human immunodeficiency virus 1; assay: Antiviral activity against HIV1 carrying reverse transcriptase V106A/G190A/F227L mutant infected human MT4 cells by phenoscreen assay in the presence of 40 percent normal human serum; type: functional, organism-based; details: Human immunodeficiency virus 1, MT4
Outline: as §3

[36] = system: Human immunodeficiency virus 1; assay: Ratio of IC50 for HIV1 carrying reverse transcriptase K103N/P225H mutant to IC50 for wild type HIV1 in the presence of 40% normal human serum; type: functional
[37] = system: Human immunodeficiency virus 1; assay: Antiviral activity against HIV1 carrying reverse transcriptase Y181C/G190A mutant infected human MT4 cells by phenoscreen assay in the presence of 40 percent normal human serum; type: functional, organism-based; details: Human immunodeficiency virus 1, MT4
Outline: as §3

[38] = system: Human immunodeficiency virus 1; assay: Ratio of IC50 for HIV1 carrying reverse transcriptase […]/G190A mutant to IC50 for wild type HIV1 in the presence of 40% normal human serum; type: functional
[39] = system: Human immunodeficiency virus 1; assay: Antiviral activity against HIV1 carrying reverse transcriptase […]/G190A mutant infected human MT4 cells in the presence of 40 percent normal human serum; type: functional
Outline: as §3

[40] = system: Human immunodeficiency virus 1; assay: Antiviral activity against HIV1 carrying reverse transcriptase K103N/Y181C mutant infected human MT4 cells by phenoscreen assay in the presence of 40 percent normal human serum; type: functional, organism-based; details: Human immunodeficiency virus 1, MT4
Outline: as §3

[41] = system: Human immunodeficiency virus 1; assay: Ratio of IC50 for HIV1 carrying reverse transcriptase G190A mutant to IC50 for wild type HIV1 in the presence of 40% normal human serum; type: functional
[42] = Activity of CYP3A4 in rat plasma assessed as oxidation of tetrahydroquinoline ring; type: ADME, cell-free
[43] = system: Human immunodeficiency virus 1; assay: Ratio of IC50 for HIV1 carrying reverse transcriptase Y181C mutant to IC50 for wild type HIV1 in the presence of 40% normal human serum; type: functional
[44] = system: Human immunodeficiency virus 1; assay: Ratio of IC50 for HIV1 carrying reverse transcriptase V106A/G190A/F227L mutant to IC50 for wild type HIV1 in the presence of 40% normal human serum; type: functional
[45] = system: Human immunodeficiency virus 1; assay: Ratio of IC50 for HIV1 carrying reverse transcriptase […] mutant to IC50 for wild type HIV1 in the presence of 40% normal human serum; type: functional
[46] = system: Human immunodeficiency virus 1; assay: Antiviral activity against HIV1 carrying reverse transcriptase K103N/ Y181C/G190A mutant infected human MT4 cells by phenoscreen assay in the presence of 40 percent normal human serum; type: functional, organism-based; details: Human immunodeficiency virus 1, MT4
Outline: as §3

`Cc1cccc2c1N(C(=O)SCC(=O)Nc1ccc(S(N)(=O)=O)cc1Cl)CCC2` showed an IC50 [1] of 0.004 µM, an ID95 [2] of 0.047 µM and an ID95 [3] of 0.219 µM.

For `Cc1cc(C)c(N(C)C(=O)SCC(=O)Nc2ccc(S(N)(=O)=O)cc2Cl)c(C)c1`, the IC50 [1] was 0.009 µM.

Molecule `NS(=O)(=O)c1ccc(NC(=O)C2CC2C(=O)N2CCCc3cc(Cl)cc(Cl)c32)c(Cl)c1` (single isomer, unassigned; 17) has an IC50 [1] of 0.43 µM, an Activity [2] of 922 nM and an Activity [3] of 922 nM.

For `NS(=O)(=O)c1ccc(NC(=O)C2CC2C(=O)N2CCCc3cc(Cl)cc(Cl)c32)c(Cl)c1` (single isomer, unassigned; 16), the IC50 [1] was 0.018 µM, the CL (Canis familiaris) was 14 mL/min/kg and the half-life [4] was 30 min. For the same molecule, the Activity [2] was 176 nM, the half-life [5] was 78 min and the CL (Rattus norvegicus [6]) was 22 mL/min/kg. For the same molecule, the Activity [3] was 304 nM.

For `N#Cc1ccc(NC(=O)CSC(=O)N2CCCc3cc(Cl)cc(Cl)c32)c(Cl)c1`, the IC50 [1] was 0.014 µM and the ID95 [3] was 1.25 µM.

`NS(=O)(=O)c1ccc(NC(=O)CCC(=O)N2CCCc3cc(Cl)cc(Cl)c32)c(Cl)c1` showed an Activity [2] of 406 nM and an Activity [3] of 5000 nM.

In the case of `NS(=O)(=O)c1ccc(NC(=O)CSC(=O)N2CCCc3cc(Cl)cc(Cl)c32)c(Cl)c1`, the “fold change (FC)” value [7] is reported as 272.5, the Activity [8] is reported as “Active” and the “fold change (FC)” value [9] is reported as 0.8. For the same molecule, the “fold change (FC)” value [10] was greater than 833, the “fold change (FC)” value [11] was greater than 833 and the “fold change (FC)” value [12] was 51.6. The IC50 [13] was 0.0619 µM, the half-life [4] was 24 min and the Vd [14] was 5 L/kg. For the same molecule, the IC50 [15] was 0.0032 µM, the IC50 [16] was 0.0055 µM and the ID95 [2] was 0.013 µM. For the same molecule, the Activity [17] was “Active”, the IC50 [18] was 0.0022 µM and the IC50 [19] was 0.113 µM. It also gave an IC50 [20] of 0.0121 µM, an IC50 [21] of 0.0009 µM and an IC50 [22] greater than 1 µM. For the same molecule, the “fold change (FC)” value [23] was 53.5, the IC50 [24] was 0.0168 µM and the “fold change (FC)” value [25] was 6.8. The half-life [5] was 294 min, the CL (Rattus norvegicus [26]) was 109 mL/min/kg and the bioavailability [27] was 30%. The Activity [28] was 18 nM, the Activity [29] was “Active” and the IC50 [30] was 0.0012 µM. The IC50 [31] was 0.0082 µM, the “fold change (FC)” value [32] was 1.8 and the IC50 [33] was greater than 1 µM. For the same molecule, the Activity [34] was 33 nM, the IC50 [35] was greater than 1 µM and the “fold change (FC)” value [36] was 2.7. The IC50 [37] was 0.327 µM, the “fold change (FC)” value [38] was 94.3 and the fold change (FC) [39] was 94.3. For the same molecule, the IC50 [40] was 0.0642 µM, the “fold change (FC)” value [41] was 10.1 and the Activity [42] was “Active”. For the same molecule, the “fold change (FC)” value [43] was 14, the “fold change (FC)” value [44] was greater than 833 and the ID95 [3] was 0.04 µM. The “fold change (FC)” value [45] was 4.6 and the IC50 [46] was greater than 1 µM.

In the case of `NS(=O)(=O)c1ccc(NC(=O)CSC(=O)N2CCCc3cc(Cl)ccc32)c(Cl)c1`, the ID95 [2] is reported as 0.141 µM and the ID95 [3] is reported as 1.25 µM.
